# Reference: publication PMC4306959 (Scientific Reports, 2015)
# Key:
# JNK3 = conditions: cited from earlier work
# JNK2 = conditions: cited from earlier work
# JNK3α1L144I = JNK3α1L144I (Homo sapiens, UniProt P53779, L144I); assay: HTRF enzyme inhibition assay, JNK3 L144I mutant; assay type: biochemical; conditions: read-out: Km value of ATP for JNK3 L144I
# Outline: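 Human JNK3 39–402 L144I, made by PCR mutagenesis and expressed like WT, activated for 2 h at 30°C with MKK4/MKK7 (100 nM each) in HEPES pH 7.5, MgCl2, DTT, 200 μM ATP; activation checked by MS and Western. HTRF at 0.75 nM enzyme, 0.5 μM biotinylated FL-ATF-2, 1.25 μM ATP, 1 h. Top concentration 10,000 nM.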
# JNK3α1L144I, sequence (P53779 39-402 L144I): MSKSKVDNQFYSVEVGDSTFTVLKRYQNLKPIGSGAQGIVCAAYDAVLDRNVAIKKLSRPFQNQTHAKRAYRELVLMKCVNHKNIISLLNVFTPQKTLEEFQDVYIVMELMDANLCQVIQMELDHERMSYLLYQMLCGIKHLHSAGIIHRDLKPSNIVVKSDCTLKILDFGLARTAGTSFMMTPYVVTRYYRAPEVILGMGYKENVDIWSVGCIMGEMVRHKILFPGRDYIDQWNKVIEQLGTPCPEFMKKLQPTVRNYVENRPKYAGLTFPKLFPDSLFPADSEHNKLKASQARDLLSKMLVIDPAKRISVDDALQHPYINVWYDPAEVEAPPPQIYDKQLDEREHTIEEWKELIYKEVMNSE
compound,measurement,setting,value
Cn1c(NC[C@@H](N)Cc2ccccc2)nc(-c2ccncc2)c(-c2ccc3ccccc3c2)c1=O [AMG-548],Selectivity for JNK3 compared to JNK1,JNK3,188 fold
same,Selectivity for JNK2 compared to JNK1,JNK2,294 fold
Nc1ncnc2c1ncn2[C@@H]1O[C@H](COP(=O)(O)OP(=O)(O)OP(=O)(O)O)[C@@H](O)[C@H]1O [ATP],Km,JNK3α1L144I,2.9 µM
